ChEMBL document CHEMBL6092224, “The Discovery and Preclinical Profile of ALG-000184, a Prodrug of the Potent Hepatitis B Virus Capsid Assembly Modulator ALG-001075” (J Med Chem, 2024)
Calls of active or inactive are those of the source. The calls are words filed in the database; no cut-off is given here.

Experiments:
[1] = Clearance in Cynomolgous monkey at 1 mg/kg, iv by LC-MS/MS analysis; assay type: ADME, organism-based, Macaca fascicularis; conditions: cynomolgus monkey, in vivo
In short: (§1)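 Single dose to fasted male C57BL6 mice, Sprague-Dawley rats, beagle dogs and cynomolgus monkeys, either IV at 1 mg/kg or PO as a solution at 5 mg/kg, in 80% PEG 400 in water. Plasma concentrations were measured by LC-MS/MS. PK parameters come from noncompartmental analysis using nominal doses and nominal sampling times.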

[2] = Tmax in Sprague-Dawley rat at 5 mg/kg, po by LC-MS/MS analysis; assay type: ADME, organism-based; conditions: in vivo
In short: (§2)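 Fasted males (C57BL6 mice, Sprague−Dawley rats, beagle dogs, cynomolgus monkeys) given a single oral solution dose of 5 mg/kg in 80% PEG 400 in water. Plasma sampled over time, analysed by LC-MS/MS. Noncompartmental analysis used nominal doses and nominal sampling times.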

[3] = Half life in C57BL/6J mouse at 1 mg/kg, iv by LC-MS/MS analysis; assay type: ADME, organism-based; conditions: in vivo; in short: as §1
[4] = AUC (infinity) in Cynomolgous monkey at 5 mg/kg, po by LC-MS/MS analysis; assay type: ADME, organism-based, Macaca fascicularis; conditions: cynomolgus monkey, in vivo; in short: as §1
[5] = AUC (infinity) in C57BL/6J mouse at 5 mg/kg, po by LC-MS/MS analysis; assay type: ADME, organism-based; conditions: in vivo; in short: as §1
[6] = Plasma protein binding in Cynomolgous monkey at 1 uM incubated for 4 to 24 hrs by equilibrium dialysis method; assay type: ADME, cell-free, Macaca fascicularis; conditions: cynomolgus monkey, time 4-24 hrs, read-out: PPB (converted)
In short: (§3)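 Rapid equilibrium dialysis in mouse, rat, dog, monkey or human plasma for 4 or 24 h; test concentrations 1, […].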

[7] = Cmax in Sprague-Dawley rat at 5 mg/kg, po by LC-MS/MS analysis; assay type: ADME, organism-based; conditions: in vivo; in short: as §1
[8] = system: Hepatitis B virus; assay: Antiviral activity against HBV infected in human HepG2.117 cells by qPCR analysis; assay type: functional, organism-based
In short: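 HepG2.117 cells (integrated genotype D HBV genome, Tet-off promoter; kept in 1 μg/mL doxycycline) were seeded at 20,000 cells/well and given serial compound dilutions (2% DMSO) for 3 days at 37 °C. Lysates were taken in 0.33% NP40. Intracellular HBV DNA was quantified by qPCR and EC50/EC90 derived. For serum shift, 40% human serum was present during incubation. Mean ± SEM, n=3 (serum) or 13.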

[9] = Toxicity in C57BL/6 mouse infected with AAV-Hepatitis B virus assessed as change in body weight at 15 mg/kg, po bid for 56 days followed by induction of compound washout period for 14 days; assay type: organism-based; conditions: in vivo, 1680 h, time 70 day
[10] = system: Hepatitis B virus; assay: Antiviral activity against HBV infected in human primary hepatocyte cells assessed as decrease in HBsAg level pre-infected cells with virus followed by compound treatment for 3 days and subsequent replacement of medium with compound measured after 4 days by CLIA; assay type: functional, organism-based
[11] = system: Mus musculus; assay: Effect on HBeAg level in C57BL/6 mouse infected with AAV-Hepatitis B virus at 15 to 50 mg/kg, po qd for 56 days followed by induction of compound washout period for 14 days; assay type: functional, organism-based; conditions: dose 15-50 mg/kg, time 70.0 day
[12] = Metabolic stability in human assessed as half life at 1 uM incubated upto 180 mins
[13] = target: Broad substrate specificity ATP-binding cassette transporter ABCG2 (Homo sapiens, UniProt Q9UNQ0); assay: Inhibition of BCRP in human Caco-2 cells using estrone 3-sulfate as substrate; assay type: cell-based
In short: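 Inhibition of estrone 3-sulfate (5.00 μM) transport in Caco-2 cells was measured at eight concentrations (0.0229–50.0 μM or 0.0457–100 μM). Percent inhibition relative to vehicle control was used to calculate IC50.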

[14] = target: Organic anion transporter 3 (Homo sapiens, UniProt Q8TCC7); assay: Inhibition of OAT3 (unknown origin) transfected in HEK293 cells; assay type: cell-based
In short: (§4)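 HEK-293 cells transfected with the uptake transporter; uptake of known probe substrates measured with test compound at eight concentrations (0.0229–50.0 μM or 0.0457–100 μM); inhibition at each concentration used to calculate IC50.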

[15] = Ratio of drug concentration in blood to plasma in rat at 5 uM incubated for 60 mins; assay type: ADME, cell-free
In short: (§5)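 Compound at 5 μM in whole blood of each species, 37 ± 1 °C for 60 min; blood-to-plasma ratio and red blood cell partitioning determined.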

[16] = Toxicity in C57BL/6 mouse infected with AAV-Hepatitis B virus assessed as change in ALT level at 15 mg/kg, po bid for 56 days followed by induction of compound washout period for 14 days; assay type: organism-based; conditions: in vivo, 1680 h, time 70 day
[17] = Plasma protein binding in human at 1 uM incubated for 4 to 24 hrs by equilibrium dialysis method; assay type: ADME, cell-free; conditions: time 4-24 hrs, read-out: PPB (converted); in short: as §3
[18] = Cytotoxicity against human HepG2.117 cells assessed as cell viability upto 50 uM; assay type: toxicity, cell-based; conditions: hepg2.117, 50 µM
[19] = system: Nav1.5; assay: Inhibition of Nav1.5 (unknown origin) expressed in mammalian cells at 10 uM by automated patch-clamp method; assay type: toxicity, cell-based, Homo sapiens; conditions: mammalian cells expressing Nav1.5
In short: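 Currents of hERG, Nav1.5 or Cav1.2 channels expressed in mammalian cells recorded by automated patch clamp (QPatch 48) at room temperature.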

[20] = Effect on differentiation of human HPC cells upto 10 uM; assay type: toxicity, cell-based
[21] = system: Hepatitis B virus; assay: Antiviral activity against AAV-Hepatitis B virus infected in C57BL/6 mouse assessed as reduction in baseline HBV DNA production at 15 mg/kg, po bid measured after 56 days; assay type: functional; conditions: time 56 day
[22] = system: Mus musculus; assay: Effect on HBsAg level in C57BL/6 mouse infected with AAV-Hepatitis B virus at 15 to 50 mg/kg, po qd for 56 days followed by induction of compound washout period for 14 days; assay type: functional, organism-based; conditions: dose 15-50 mg/kg, time 70.0 day
[23] = Ratio of drug concentration in blood to plasma in dog at 5 uM incubated for 60 mins; assay type: ADME, cell-free, Canis lupus familiaris; in short: as §5
[24] = Tmax in C57BL/6J mouse at 5 mg/kg, po by LC-MS/MS analysis; assay type: ADME, organism-based; conditions: in vivo; in short: as §2
[25] = Plasma protein binding in Cynomolgous monkey at 2 uM incubated for 4 to 24 hrs by equilibrium dialysis method; assay type: ADME, cell-free, Macaca fascicularis; conditions: cynomolgus monkey, time 4-24 hrs, read-out: PPB (converted)
In short: (§6)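 Rapid equilibrium dialysis in mouse, rat, dog, monkey or human plasma for 4 or 24 h at 2 μM.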

[26] = Prodrug conversion in Sprague-Dawley rat assessed as formation of N-(3-cyano-4-fluorophenyl)-4-(2-((3-ethynyloxetan-3-yl)amino)-2-oxoacetyl)-1,3,5-trimethyl-1H-pyrrole-2-carboxamide metabolite at 37.8 mg/kg, po measured for 24 hrs; assay type: ADME, organism-based; conditions: in vivo
In short: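 Single oral prodrug dose at molar equivalent of 30 mg/kg (rats) or […] of parent in 95% PEG 400/5% copovidone; whole blood collected into 4 volumes 75% MeOH/25% acetonitrile, centrifuged, parent quantified by LC-MS/MS; noncompartmental PK analysis.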

[27] = Plasma protein binding in rat at 2 uM incubated for 4 to 24 hrs by equilibrium dialysis method; assay type: ADME, cell-free; conditions: time 4-24 hrs, read-out: PPB (converted); in short: as §6
[28] = target: Solute carrier family 22 member 6 (Homo sapiens, UniProt Q4U2R8); assay: Inhibition of OAT1 (unknown origin) transfected in HEK293 cells; assay type: cell-based; in short: as §4
Sequence of Solute carrier family 22 member 6 (Q4U2R8 whole entry): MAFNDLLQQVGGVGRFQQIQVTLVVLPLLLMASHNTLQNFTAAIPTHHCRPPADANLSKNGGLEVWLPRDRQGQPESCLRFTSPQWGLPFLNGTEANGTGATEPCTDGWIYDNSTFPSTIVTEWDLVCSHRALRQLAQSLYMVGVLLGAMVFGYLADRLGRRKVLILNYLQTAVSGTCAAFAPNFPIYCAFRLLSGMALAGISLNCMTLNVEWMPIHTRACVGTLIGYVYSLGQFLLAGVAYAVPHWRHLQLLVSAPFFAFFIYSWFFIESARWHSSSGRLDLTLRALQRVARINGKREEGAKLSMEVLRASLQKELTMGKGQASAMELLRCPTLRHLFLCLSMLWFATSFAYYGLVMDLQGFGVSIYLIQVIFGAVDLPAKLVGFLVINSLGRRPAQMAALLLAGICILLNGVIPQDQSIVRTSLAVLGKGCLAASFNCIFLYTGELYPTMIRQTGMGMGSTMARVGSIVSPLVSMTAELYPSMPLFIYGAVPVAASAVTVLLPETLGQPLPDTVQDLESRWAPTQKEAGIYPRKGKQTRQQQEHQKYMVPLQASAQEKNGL

Sequence of Broad substrate specificity ATP-binding cassette transporter ABCG2 (Q9UNQ0 whole entry): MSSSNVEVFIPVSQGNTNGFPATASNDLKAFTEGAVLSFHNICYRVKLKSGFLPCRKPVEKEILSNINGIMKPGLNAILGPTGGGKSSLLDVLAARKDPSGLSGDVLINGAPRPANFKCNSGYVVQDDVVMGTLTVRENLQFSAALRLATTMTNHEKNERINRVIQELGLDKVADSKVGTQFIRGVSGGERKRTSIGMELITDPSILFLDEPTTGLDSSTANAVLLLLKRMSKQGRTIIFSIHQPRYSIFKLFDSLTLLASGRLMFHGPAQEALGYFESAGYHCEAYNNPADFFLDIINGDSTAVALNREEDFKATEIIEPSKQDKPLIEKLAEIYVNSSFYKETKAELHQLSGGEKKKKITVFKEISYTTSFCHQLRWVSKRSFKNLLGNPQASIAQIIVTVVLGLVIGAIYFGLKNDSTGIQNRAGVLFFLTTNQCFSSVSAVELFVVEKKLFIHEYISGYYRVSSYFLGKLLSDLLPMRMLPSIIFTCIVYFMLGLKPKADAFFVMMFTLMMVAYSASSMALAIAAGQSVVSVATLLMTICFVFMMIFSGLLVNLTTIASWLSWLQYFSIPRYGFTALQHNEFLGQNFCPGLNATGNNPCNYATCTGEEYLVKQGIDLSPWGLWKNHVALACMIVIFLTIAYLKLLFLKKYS
Sequence of Organic anion transporter 3 (Q8TCC7 whole entry): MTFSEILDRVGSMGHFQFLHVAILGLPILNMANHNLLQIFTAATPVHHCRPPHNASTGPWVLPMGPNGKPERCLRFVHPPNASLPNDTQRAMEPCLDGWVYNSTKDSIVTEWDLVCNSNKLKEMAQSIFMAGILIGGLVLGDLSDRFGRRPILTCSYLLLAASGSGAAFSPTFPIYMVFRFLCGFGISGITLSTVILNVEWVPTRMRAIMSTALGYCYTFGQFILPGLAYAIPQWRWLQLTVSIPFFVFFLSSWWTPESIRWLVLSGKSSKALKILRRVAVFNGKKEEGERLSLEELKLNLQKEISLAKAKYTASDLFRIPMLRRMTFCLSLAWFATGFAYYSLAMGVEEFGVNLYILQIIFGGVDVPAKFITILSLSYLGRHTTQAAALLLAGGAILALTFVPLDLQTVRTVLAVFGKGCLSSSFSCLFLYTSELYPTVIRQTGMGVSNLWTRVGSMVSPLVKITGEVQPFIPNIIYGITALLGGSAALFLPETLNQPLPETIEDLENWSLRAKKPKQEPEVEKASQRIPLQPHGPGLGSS

Question: What does the source list for `C#CC1(NC(=O)C(=O)c2c(C)c(C(=O)Nc3ccc(F)c(C#N)c3)n(C)c2C)COC1`?
Answer: clearance [1]: 7.89 mL/min/kg; Tmax [2]: 1.67 h; half-life [3]: 1.37 h; AUC(0-inf) [4]: 2190 ng·h/mL; AUC(0-inf) [5]: 7990 ng·h/mL; fraction unbound at 1 µM [6]: 0.284; Cmax [7]: 1830 ng/mL; EC50 [8]: 0.00063 µM; Activity [9]: Non-toxic; EC50 [10]: 0.07 µM; Activity [11]: inactive; half-life at 1 µM [12]: > 6 h; IC50 [13]: > 11.8 µM; IC50 [14]: > 11.8 µM; blood plasma ratio at 1 h, 5 µM [15]: 0.72; Activity [16]: Non-toxic; fraction unbound at 1 µM [17]: 0.191; Activity [18]: Non-toxic; IC50 [19]: > 10 µM; Activity [20]: Non-toxic; Activity [21]: -1.47 log10IU/ml; Activity [22]: inactive; blood plasma ratio at 1 h, 5 µM [23]: 0.82; Tmax [24]: 1 h

Question: With `C#CC1(N(COP(=O)([O-])[O-])C(=O)C(=O)c2c(C)c(C(=O)Nc3ccc(F)c(C#N)c3)n(C)c2C)COC1.[Na+].[Na+]` as the compound, how does the fraction unbound at 2 µM [25] read?
Answer: 0.126

Question: And the Drug metabolism [26]?
Answer: metabolite_detected

Question: And the fraction unbound at 2 µM [27]?
Answer: 0.025

Question: What about the IC50 [28] of the same compound?
Answer: 10.8 µM
